T cruzi intra: intracellular Trypanosoma cruzi inhibition; intracellular Trypanosoma cruzi in host cells, plate reader; activity score (inhibition), % at 5.01 µM; actives 4.9% (n = 22,000); in the data active means activity score above about 55%;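 further: parasites and compound incubated about four days before reading; 0% = median of neutral control wells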
INS-1E ATP HTS: rescue of cytokine-induced death in INS-1E beta cells. INS-1E cytokine-induced death, ATP luminescence, 48 h; normalised: neutral wells 0, positive control 100. AID 488910. actives 0.1% (n = 20,000). protection from cytokine-induced ATP loss, % at 10 µM;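 active means mean replicate protection from cytokine-induced ATP loss at least 50% and at least 75% of replicates each reaching 50%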
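Assay system – rat INS-1E insulinoma cell line · Quantity – 8000 cells per well · Buffer or medium – RPMI without phenol red, 5% FBS · Schedule – 48 h co-treatment, 10 min post-lysis read · Technique – luminescent ATP assay (CellTiter-Glo)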
A1 apoptosis 2: compounds inhibiting A1, read as caspase activation | MEF A1-2A-BIM cells, caspase-Glo luminescence, 3 h; percent of clofoctol response, DMSO zero | 24,000 tested, under 10 active | caspase activation, % (no concentration beside the values) | AID 2465; in the data active means caspase activation above about 5.9%
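system = A1-2A-BIM-expressing MEF cells | quantity = 2500 MEF cells/well | dosing = 50 nL compound per well, pinned | schedule = overnight cell settling, then 3 h compound exposure, 37 °C | signal = luminescence from DEVD-luciferin Caspase-Glo reagent, 1:1 in 50 mM HEPES, 1 h RT | read-out = Caspase-3/7 activation, seen as rise in luminescence signal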
The depositor's hits bear a star; · = not tested or not shown. Shown is part of a subset that was picked to be rich in hits.

SMILES | T cruzi intra | INS-1E ATP HTS | A1 apoptosis 2
CC(C)Nc1cccnc1N1CCN(C(=O)c2cc3cc(O)ccc3[nH]2)CC1 | · | · | 0.9
COc1ccc(CN(C)C[C@@H]2Oc3c(NC(=O)c4nc5ccccc5s4)cccc3C(=O)N([C@H](C)CO)C[C@H]2C)cc1 | 57.2* | -17.8 | -1.2
O=C(N/N=C/c1cccc(B(O)O)c1)c1ccccc1O | -14.9 | 5.1 | -3.3
C[C@@H]1CN([C@@H](C)CO)C(=O)c2cccc(NS(=O)(=O)c3cccs3)c2O[C@@H]1CN(C)C(=O)Nc1ccc(F)cc1 | 13.7 | 8.6 | ·
C[C@@H]1CN([C@@H](C)CO)C(=O)Cc2cc(NC(=O)Nc3ccc(F)cc3)ccc2O[C@@H]1CN(C)Cc1ccc(C(=O)Nc2ccccc2N)cc1 | 63.4* | -6.3 | ·
Cc1ccsc1/C=N/NC(=O)CCCCCCC(=O)O | -4.8 | 4.5 | 2.1
CCOc1cc(/C=N/NC(=O)CCCCCCC(=O)NO)ccc1O | · | · | 0.4
Cc1noc(C)c1S(=O)(=O)Nc1ccc2c(c1)C(=O)N([C@H](C)CO)C[C@H](C)[C@H](CN(C)C(=O)Nc1ccc(C(F)(F)F)cc1)OCCCC[C@@H](C)O2 | 58.1* | 4.1 | ·
Cc1noc(C)c1S(=O)(=O)Nc1cccc2c1O[C@H](CN(C)S(=O)(=O)c1ccccc1)[C@H](C)CN([C@H](C)CO)C2=O | 65.4* | 9.0 | ·
C[C@@H]1CN([C@H](C)CO)C(=O)Cc2cc(NS(=O)(=O)c3ccccc3)ccc2O[C@@H]1CN(C)S(=O)(=O)c1ccc(Cl)cc1 | 68.2* | 0.5 | ·
C[C@H](CO)N1C[C@H](C)[C@H](CN(C)Cc2ccc3c(c2)OCO3)Oc2c(NC(=O)c3nc4ccccc4s3)cccc2C1=O | 77.4* | -21.9 | -0.3
C[C@H]1CN([C@@H](C)CO)C(=O)c2cccc(NC(=O)Nc3ccc(C(F)(F)F)cc3)c2O[C@@H]1CN(C)C(=O)Nc1cccc2ccccc12 | 66.1* | -10.7 | 1.3
COc1cc2c(cc1OC)CN(C(=O)[C@@H]1[C@H]3C(=O)O[C@H](c4ccccc4)[C@H](c4ccccc4)N3[C@H](c3ccccc3OCCO)[C@@]13C(=O)Nc1ccc(C#CCCO)cc13)CC2 | · | · | -1.5
C[C@H]1CN([C@@H](C)CO)C(=O)Cc2cc(NC(=O)Nc3ccccc3)ccc2O[C@H]1CN(C)Cc1ccc(Cl)c(Cl)c1 | -15.1 | -55.9 | 2.4
C[C@H](CO)N1C[C@H](C)[C@H](CN(C)Cc2ccc(Cl)c(Cl)c2)Oc2c(NC(=O)C3CCCCC3)cccc2C1=O | 14.2 | -40.7 | ·
CC1=C(C/C=N/NC(=O)CCCCCC(=O)NO)C(C)(C)CCC1 | · | · | 0.8
CC(/C=C/C(=O)NO)=C\c1cccc(OC[C@@H]2[C@H]3C[C@H]4c5[nH]c6ccccc6c5CCN4C[C@@H]3CC[C@@H]2O)c1 | · | · | 0.1
COCCOC(=O)N1C(=O)[C@@]2(c3cc(C#CC4=CCCCC4)ccc31)[C@H](c1ccccc1OCCO)N1[C@H](c3ccccc3)[C@H](c3ccccc3)OC(=O)[C@H]1[C@@H]2C(N)=O | · | · | -0.8
C[C@H]1CN([C@@H](C)CO)C(=O)c2cccc(NC(=O)c3ccncc3)c2O[C@@H]1CN(C)Cc1ccc(C(F)(F)F)cc1 | 78.0* | 16.6 | -0.1
C[C@@H]1CN([C@H](C)CO)C(=O)Cc2cc(NC(=O)Nc3ccc(C(F)(F)F)cc3)ccc2O[C@H]1CN(C)S(=O)(=O)c1ccc(Cl)cc1 | 32.7 | -62.0 | ·
C[C@H](CO)N1C[C@H](C)[C@H](CN(C)Cc2ccc(C(=O)Nc3ccccc3N)cc2)Oc2ccc(NC(=O)Nc3ccc(F)cc3)cc2CC1=O | 66.3* | 31.4 | ·
C[C@H]1CN([C@@H](C)CO)C(=O)Cc2cc(N(C)C)ccc2O[C@H]1CN(C)Cc1ccc(C(=O)Nc2ccccc2N)cc1 | 61.9* | 31.5 | ·
Cc1noc(C)c1S(=O)(=O)Nc1ccc2c(c1)C(=O)N([C@@H](C)CO)C[C@@H](C)[C@H](CN(C)C(=O)Nc1ccc(C(F)(F)F)cc1)OCCCC[C@H](C)O2 | · | · | 0.3
C[C@@H]1CN([C@@H](C)CO)C(=O)c2cccc(NC(=O)c3nc4ccccc4s3)c2O[C@H]1CN(C)S(=O)(=O)c1ccc(Cl)cc1 | 32.0 | -30.2 | ·
C[C@H](CO)N1C[C@H](C)[C@H](CN(C)S(=O)(=O)c2ccc(Cl)cc2)Oc2ccc(NC(=O)Nc3ccc(C(F)(F)F)cc3)cc2CC1=O | 63.5* | -8.6 | ·
SMILES | T cruzi intra | INS-1E ATP HTS | A1 apoptosis 2
Cc1noc(C)c1S(=O)(=O)Nc1ccc2c(c1)CC(=O)N([C@H](C)CO)C[C@@H](C)[C@@H](CN(C)Cc1ccc(C(=O)Nc3ccccc3N)cc1)O2 | 69.0* | -2.2 | -0.2
Cc1[nH]cnc1/C=N/NC(=O)c1ccccn1 | 47.7 | -117.5 | -1.5
O=C(N/N=C/c1ccc(F)c(Oc2ccccc2)c1)c1ccccn1 | 5.1 | -0.7 | -4.3
O=C(CCCCCCC(=O)Nc1ccccc1O)N/N=C/c1ccc2c(c1)CCO2 | -7.1 | 3.4 | -0.5
O=C(CCCCCCC(=O)Nc1ccccc1O)N/N=C/c1ccc(N2CCCC2)cc1 | -2.0 | 6.9 | -1.2
O=C1O[C@@H](c2ccccc2)[C@@H](c2ccccc2)N2[C@@H](c3ccc(OCCO)cc3)[C@]3(C(=O)Nc4ccccc43)[C@@H](C(=O)NC[C@H](O)c3ccccc3)[C@H]12 | · | · | 1.4
C[C@@H]1CN([C@H](C)CO)C(=O)Cc2cc(NC(=O)Nc3ccccc3)ccc2O[C@@H]1CN(C)Cc1ccc(Cl)c(Cl)c1 | 40.5 | -26.4 | ·
C[C@H]1CN([C@@H](C)CO)C(=O)Cc2cc(NC(=O)Nc3ccc(C(F)(F)F)cc3)ccc2O[C@H]1CN(C)S(=O)(=O)c1ccc(F)cc1 | 30.9 | -13.3 | -1.5
C[C@H](CO)N1C[C@H](C)[C@@H](CN(C)Cc2ccc3c(c2)OCO3)Oc2ccc(NC(=O)CCCCCC(=O)Nc3ccccc3N)cc2C1=O | -15.6 | 7.6 | 0.7
O=C(CCCCC(=O)N/N=C/c1cccc(Oc2ccccc2)c1)NO | 7.1 | 78.5* | -0.2
C[C@@H]1CCCCO[C@H](CN(C)C(=O)Nc2ccc(C(F)(F)F)cc2)[C@@H](C)CN([C@H](C)CO)C(=O)c2cc(NS(=O)(=O)c3ccc(Cl)cc3)ccc2O1 | 65.5* | -46.7 | 0.1
COC(=O)C(CC#Cc1ccc2c(c1)[C@]1(C(=O)N2)[C@H](C(=O)N2CCCCCCC2)[C@H]2C(=O)O[C@H](c3ccccc3)[C@H](c3ccccc3)N2[C@@H]1c1ccc(O)cc1)C(=O)OC | · | · | -0.3
COC(=O)CCCCCCC(=O)N/N=C/c1ccc(OC)cc1O | -18.8 | 17.5 | -0.4
C[C@@H]1CN([C@@H](C)CO)C(=O)c2cc(NC(=O)Nc3ccc(C(F)(F)F)cc3)ccc2O[C@@H]1CN(C)S(=O)(=O)c1ccc(F)cc1 | 67.6* | -12.8 | -0.8
C[C@@H]1CN([C@H](C)CO)C(=O)c2cccc(NC(=O)C3CCCCC3)c2O[C@H]1CN(C)Cc1ccc(Cl)c(Cl)c1 | 59.6* | -16.6 | 0.0
COc1ccc(CN(C)C[C@@H]2Oc3ccc(NC(=O)Cc4ccccc4)cc3CC(=O)N([C@H](C)CO)C[C@H]2C)cc1 | 54.0 | 8.9 | -1.0
O=C(N1CCOCC1)[C@@]1(CCS(=O)(=O)c2ccccc2)COC(c2ccc(OCCCO)cc2)=N1 | · | · | -0.2
